For orientation: pKi means the negative decadic logarithm of the Ki, by convention in mol/L.

pKi: −log10 of the molar value.

Experiment [1] deals with Neuronal acetylcholine receptor subunit alpha-7 (Rattus norvegicus, UniProt Q05941). As to the kind of experiment: Displacement of [125I]iodoMLA from alpha-7 nAChR in rat cerebral cortex. Type of experiment: tissue-based. For orientation: In a radioligand displacement assay an active substance lowers the binding of a labelled ligand.
Experiment [2] is described as follows: Displacement of [3H]epibatidine from nAChRalpha, beta in rat cerebral cortex. It is filed as tissue-based. In short, it runs like this: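 Washed male rat cerebral cortex homogenate, 3 mg wet weight, in 50 mM Tris pH 7.4 with NaCl, KCl, CaCl2 and MgCl2. 0.5 nM [3H]epibatidine with 10–12 compound concentrations, 1% DMSO final; 300 μM (–)-nicotine defined nonspecific binding. Incubated 4 h at room temperature, then filtered on PEI-soaked GF/B and counted. Nonlinear fit, at least three experiments.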

In experiment [3] the test system is Mus musculus. As to the kind of experiment: Antagonism of nicotine-induced seizures in ICR mouse at 50 mg/kg, sc. It is filed as functional. On the set-up: scale not given: the % may be the effect or the level left. The conditions noted are these: route subcutaneous. In short, it runs like this: (§1)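 Mice given saline or analog s.c. 10 min before nicotine. Percentage of animals seizing recorded. Dose-response from at least 4 doses with at least 8 mice per dose; AD50 with confidence limits, or % effect at highest dose.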

Experiment [4] concerns Mus musculus. The experiment can be described thus: Antagonism of nicotine-induced antinociceptive effect in sc dosed mouse by tail flick assay. Type of experiment: functional. In short, it runs like this: (§2)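 Mice given saline or analog s.c. at varied times before nicotine; tail-flick tested 5 min after nicotine. Baseline latency 2–4 s, cutoff 10 s. %MPE = (test−control)/(10−control)×100. 8–12 mice per dose, at least 4 doses; AD50 with confidence limits from dose-response, or % effect at top dose.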
(Thermal pain tests record how soon the animal reacts.)

The test system of experiment [5] is Mus musculus. As to the kind of experiment: Antagonism of nicotine-induced effect in mouse at 20 mg/kg, sc by hot plate assay. Particulars: route subcutaneous. On the set-up: scale not given: the % may be the effect or the level left. It is filed as functional. The method, boiled down:
(§3)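 Hot plate held at 55.0 C, mice in a 10 cm glass cylinder. Two control latencies taken at least 10 min apart (normal 8–12 s). Latency scored at jump or paw lick. %MPE = (test−control)/(40−control)×100. Analog given s.c. before nicotine; at least 8 mice per dose; % effect at highest dose.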

The test system of experiment [6] is Mus musculus. The experiment can be described thus: Antagonism of nicotine-induced antinociceptive effect in mouse at 30 mg/kg, sc by tail flick assay. It is filed as functional. Particulars: route subcutaneous. On the set-up: scale not given: the % may be the effect or the level left. In short, it runs like this:
as §2

Experiment [7] relates to Mus musculus. The experiment can be described thus: Antagonism of nicotine-induced effect in mouse at 30 mg/kg, sc by hot plate assay. Type of experiment: functional. On the set-up: scale not given: the % may be the effect or the level left. Particulars: route subcutaneous. The method, boiled down:
as §3

Experiment [8] relates to Mus musculus. As to the kind of experiment: Antagonism of nicotine-induced seizures in sc dosed ICR mouse. It is filed as functional. The method, boiled down: as §1

Neuronal acetylcholine receptor subunit alpha-7, sequence (Q05941 whole entry): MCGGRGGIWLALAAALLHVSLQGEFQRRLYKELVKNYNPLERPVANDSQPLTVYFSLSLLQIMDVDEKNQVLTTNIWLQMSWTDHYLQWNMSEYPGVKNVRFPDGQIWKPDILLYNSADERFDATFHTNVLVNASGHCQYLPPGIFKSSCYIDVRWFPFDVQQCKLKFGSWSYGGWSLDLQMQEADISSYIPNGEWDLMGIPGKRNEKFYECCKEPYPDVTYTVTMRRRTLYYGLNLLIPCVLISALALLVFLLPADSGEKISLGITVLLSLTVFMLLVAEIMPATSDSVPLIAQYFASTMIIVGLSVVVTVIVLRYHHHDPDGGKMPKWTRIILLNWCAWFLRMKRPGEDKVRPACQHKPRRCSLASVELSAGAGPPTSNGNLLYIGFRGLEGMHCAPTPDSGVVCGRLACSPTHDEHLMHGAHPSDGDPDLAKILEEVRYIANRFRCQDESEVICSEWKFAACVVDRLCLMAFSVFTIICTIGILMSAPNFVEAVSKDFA

On to `CCN1C[C@]2(COC(=O)c3ccccc3N3C(=O)C(C)[C@H](C)C3=O)CC[C@H](OC)C34C2[C@H](OC)[C@](O)(C13)[C@@]1(O)C[C@H](OC)[C@H]2C[C@@H]4[C@@H]1[C@H]2OC` (stereo partly drawn), for which the negative logarithm of the Ki (pKi) in experiment [1] was 8.61; in experiment [2], 6.49. The Activity is reported as 0% with Mus musculus [3] and 25% in the experiment with Mus musculus [5]. In the experiment on Mus musculus [4], this molecule yielded an AD50 of 7 mg/kg.
Molecule `CCN1C[C@]2(COC(=O)c3ccccc3N3C(=O)C[C@@H](C)C3=O)CC[C@H](OC)[C@@]34[C@@H]5C[C@H]6[C@H](OC)[C@@H]5[C@](O)(C[C@@H]6OC)[C@](O)([C@@H](OC)[C@H]23)[C@@H]14` gave a negative logarithm of the Ki (pKi) in experiment [2] of 6.45. The Activity with Mus musculus [3] was determined as 40%; in the experiment with Mus musculus [6], 10%; with Mus musculus [7] it was 0%.
Consider `CCN1C[C@]2(COC(=O)c3ccccc3N3C(=O)C[C@H](C)C3=O)CC[C@H](OC)[C@@]34[C@@H]5C[C@H]6[C@H](OC)[C@@H]5[C@](O)(C[C@@H]6OC)[C@](O)([C@@H](OC)[C@H]23)[C@@H]14` [METHYLLYCACONITINE], for which, in experiment [2], the pKi was 6.13. The AD50 came out at 2 mg/kg in the experiment with Mus musculus [8] and 12 mg/kg in the experiment with Mus musculus [4]. In the experiment with Mus musculus [5], this molecule gave an Activity of 15%.
On to `CCN1C[C@]2(COC(=O)c3ccccc3N3C(=O)CC(C)(C)C3=O)CC[C@H](OC)C34C2[C@H](OC)[C@](O)(C13)[C@@]1(O)C[C@H](OC)[C@H]2C[C@@H]4[C@@H]1[C@H]2OC`, for which the negative logarithm of the Ki (pKi) in experiment [1] was 8.75; in experiment [2], 6.22. The results for the AD50 in the experiment on Mus musculus [8] and in the experiment on Mus musculus [4] were 10 mg/kg and 1.8 mg/kg, respectively. In addition, the Activity with Mus musculus [5] was found to be 13%.
